Source: ChEMBL document CHEMBL1268912, “Antidiabetic and antiobesity effects of Ampkinone (6f), a novel small molecule activator of AMP-activated protein kinase” (J Med Chem, 2010)
The source made the active and inactive calls. The rule behind the calls is not given here.

Assays:
[1] = Activation of ACC phosphorylation at S79 at 10 uM by Western blotting relative to control
Procedure, shortened: (§1)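 L6 cells, serum-starved 6 h, treated with 10 μM for set times (10 min to 6 h). RIPA lysates (40 μg) run on SDS-PAGE and blotted to nitrocellulose. Blocked in TBS-Tween with 5% milk. Probed overnight at 4 °C with anti-ACC (pS79) or anti-AMPK (pT172) and the total-protein antibodies. HRP secondary antibody, ECL detection.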

[2] = Activation of AMPK assessed as phosphorylation of T172 at 10 uM by Western blotting relative to control; procedure, shortened: as §1
L6 = experiment: Induction of ACC phosphorylation in […] cells after 10 mins; type: cell-based
Procedure, shortened: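 L6, C2C12 or 3T3-L1 cells, serum-starved 6 h, were treated for 1 h with graded concentrations (0–20 μM); L6 cells were also given a 10 μM time course. Lysates were immunoblotted for AMPK pT172, ACC pS79 and the total proteins, with ECL detection.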

3T3-L1 [3] = experiment: Induction of AMPK phosphorylation in mouse 3T3L1 cells after 1 hr
C2L12 [4] = experiment: Induction of ACC phosphorylation in mouse […] cells after 1 hr
3T3-L1 [5] = experiment: Induction of ACC phosphorylation in mouse 3T3L1 cells after 1 hr
Mus musculus [6] = experiment: Induction of AMPK phosphorylation in diet induced obese mouse liver at 10 mg/kg, sc qd by immunoblotting; type: functional, organism-based; design: dose 10 mg/kg
Procedure, shortened: (§2)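 DIO mice were dosed 10 mg/kg/day sc in PEG400 or vehicle for 1 month, n = 7 per group, then fasted 24 h. Liver and muscle lysates were immunoblotted for phospho-AMPK/ACC and the total proteins.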

L6 (Rattus norvegicus) = experiment: Increase in AMPK-mediated glucose uptake in rat L6 cells by confocal laser scanning microscopy in presence of compound C
[7] = molecular target: T1, Serine/threonine-protein kinase STK11 (Homo sapiens) (UniProt Q15831); experiment: Activation of LKB1 expressed in human HeLa cells assessed as increase in AMPK phosphorylation; type: cell-based
T1 sequence (whole entry): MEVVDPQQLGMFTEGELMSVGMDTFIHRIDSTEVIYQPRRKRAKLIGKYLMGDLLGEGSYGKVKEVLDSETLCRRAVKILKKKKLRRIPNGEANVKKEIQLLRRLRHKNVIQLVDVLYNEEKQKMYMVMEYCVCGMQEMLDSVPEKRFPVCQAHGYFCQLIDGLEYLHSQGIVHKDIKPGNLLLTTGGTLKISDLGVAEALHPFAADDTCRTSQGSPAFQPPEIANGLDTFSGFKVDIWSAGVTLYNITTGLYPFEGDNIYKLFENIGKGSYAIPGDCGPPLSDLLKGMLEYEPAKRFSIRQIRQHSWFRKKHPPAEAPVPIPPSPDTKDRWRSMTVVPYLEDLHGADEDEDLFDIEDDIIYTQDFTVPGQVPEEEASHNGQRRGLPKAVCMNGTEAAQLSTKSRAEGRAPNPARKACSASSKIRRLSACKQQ
Procedure, shortened: (§3)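 HeLa cells lack endogenous LKB1. They were transfected for 24 h with HA-tagged LKB1 in pcDNA3.1 or mock-transfected. After 6 h serum starvation, cells were exposed to 10 μM for set times. Lysates were immunoblotted for AMPK (pT172), total AMPK and HA.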

Mus musculus [8] = experiment: Antiobesity activity in diet induced obese mouse assessed as change in food intake at 10 mg/kg, sc qd; type: functional, organism-based; design: dose 10 mg/kg
Procedure, shortened: (§4)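 DIO C57BL/6J males (high-fat diet, 60% of calories from fat, for 8 weeks) were given 10 mg/kg/day sc in PEG400 or vehicle for 30 days, n = 7 per group. Body weight and food intake were recorded every 3 days.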

Mus musculus [9] = experiment: Antiobesity activity in diet induced obese mouse assessed as change in body weight at 10 mg/kg, sc qd; type: functional, organism-based; design: dose 10 mg/kg; procedure, shortened: as §4
C2C12 [10] = experiment: Increase in AMPK-mediated glucose uptake in mouse C2C12 cells by confocal laser scanning microscopy; type: cell-based
Procedure, shortened: (§5)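 C2C12 myocytes were differentiated in 2% horse serum, held in low-glucose serum-free medium for 4 h, then treated for 1 h in glucose-free DMEM at 10 μM. In the CLSM chamber at 37 °C, 5 μM Cy3-Glc-R was injected and images taken every 7 s to follow fluorescence uptake.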

Mus musculus [11] = experiment: Antidiabetic activity in diet induced obese mouse assessed as reduction in glucose level at 10 mg/kg, sc qd; type: functional, organism-based; design: dose 10 mg/kg
Procedure, shortened: (§6)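 DIO mice were male C57BL/6J fed a 60%-fat diet from 4 weeks of age for 8 weeks. Dosed 10 mg/kg/day sc in PEG400 or vehicle for 1 month, n = 7 per group. Serum insulin was measured by mouse insulin ELISA and blood glucose by glucometer. Mean ± SD; Student's t test/ANOVA.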

C2C12 [12] = experiment: Increase in AMPK-mediated glucose uptake in mouse C2C12 cells assessed as increase in fluorescent intensity by confocal laser scanning microscopy; type: cell-based; procedure, shortened: as §5
Mus musculus [13] = experiment: Antidiabetic activity in diet induced obese mouse assessed as reduction in insulin level at 10 mg/kg, sc qd; type: functional, organism-based; design: dose 10 mg/kg; procedure, shortened: as §6
Mus musculus [14] = experiment: Induction of AMPK phosphorylation in diet induced obese mouse muscle at 10 mg/kg, sc qd by immunoblotting; type: functional, organism-based; design: dose 10 mg/kg; procedure, shortened: as §2
C2L12 [15] = experiment: Induction of AMPK phosphorylation in mouse […] cells after 1 hr
[16] = molecular target: AMP-activated protein kinase, AMPK (Homo sapiens) (UniProt P54646+O43741+P54619+Q9UGJ0+Q9Y478+Q13131+Q9UGI9); experiment: Induction of AMPK phosphorylation in human HeLa cells; type: cell-based; procedure, shortened: as §3
[17] = Induction of AMPK phosphorylation in […] cells […]; type: cell-based; details: L6, 10 min

Row | Activity [1] | Activity [2] | SMILES | other results
1 | 154% | 249% | COc1ccc2c(c1O)OC(C)(C)c1c-2ccc2c1C(=O)N(c1ccc3c(c1)-c1ccccc1C3=O)C2=O | –
2 | 154% | 159% | COc1ccc2c(c1)OC(C)(C)c1c-2ccc2c1C(=O)N(c1ccc(C(=O)c3ccccc3)cc1)C2=O | –
3 | 295% | 322% | COc1ccc2c(c1O)OC(C)(C)c1c-2ccc2c1C(=O)N(c1ccc(C(=O)c3ccccc3)cc1)C2=O [AMPKINONE] | Activity (L6): Active; Activity (3T3-L1 [3]): Dose-dependent effect; Activity (C2L12 [4]): Dose-dependent effect; Activity (3T3-L1 [5]): Dose-dependent effect; Activity (Mus musculus [6]): Active; Activity (L6 (Rattus norvegicus)): inactive; Activity [7]: Active; Activity (Mus musculus [8]): inactive; Activity (Mus musculus [9]): inactive; fold change (FC) (C2C12 [10]): 3.2; Activity (Mus musculus [11]): Active; Activity (C2C12 [12]): Active; Activity (Mus musculus [13]): Active; Activity (Mus musculus [14]): Active; Activity (C2L12 [15]): Dose-dependent effect; Activity [16]: Active; EC50 [17]: 4.3 µM
4 | 145% | 205% | COc1ccc2c(c1O)OC(C)(C)c1c-2ccc2c1C(=O)N(C)C2=O | –
5 | 254% | 273% | COc1ccc2c(c1O)OC(C)(C)c1c-2ccc2c1C(=O)N(c1ccccc1)C2=O | –
6 | 156% | 186% | CC1(C)Oc2cc(F)ccc2-c2ccc3c(c21)C(=O)N(c1ccc(C(=O)c2ccccc2)cc1)C3=O | –
7 | 384% | 264% | COc1ccc2c(c1O)OC(C)(C)c1c-2ccc2c1C(=O)N(c1ccc(C(C)=O)cc1)C2=O | –
8 | 129% | 169% | COc1ccc2c(c1O)OC(C)(C)c1c-2ccc2c1C(=O)N(c1ccc(Cc3ccccc3)cc1)C2=O | –
9 | 51% | 113% | COc1ccc2c(c1O)OC1(CCCC1)c1c-2ccc2c1C(=O)N(c1ccc(C(=O)c3ccccc3)cc1)C2=O | –
10 | 114% | 160% | COc1ccc2c(c1O)OC(C)(C)c1c-2ccc2c1C(=O)N(c1ccc(-c3ccccc3)cc1)C2=O | –
11 | 123% | 158% | COc1ccc2c(c1O)OC(C)(C)c1c-2ccc2c1C(=O)NC2=O | –
12 | 91% | 92% | COc1ccc2c(c1O)OC(C)(C)c1c-2ccc2c1C(=O)N(c1ccc(-c3nc4ccccc4o3)cc1)C2=O | –
13 | 194% | 165% | COc1ccc2c(c1O)OC(C)(C)c1c-2ccc2c1C(=O)N(Cc1ccccc1)C2=O | –
14 | 92% | 203% | CC1(C)Oc2ccccc2-c2ccc3c(c21)C(=O)N(c1ccc(C(=O)c2ccccc2)cc1)C3=O | –
15 | 201% | 175% | COc1ccc2c(c1O)OC(C)(C)c1c-2ccc2c1C(=O)N(c1cccc(-c3ccccc3)c1)C2=O | –
